Results reported in ChEMBL document CHEMBL1806466, “2-Amino-4-methyl-5-phenylethyl substituted-7-N-benzyl-pyrrolo[2,3-d]pyrimidines as novel antitumor antimitotic agents that also reverse tumor resistance” (Bioorg Med Chem, 2011).
Active and inactive are the calls of the source. The rule behind the calls is not given here.

Tests used:
NCI/ADR = assay: Reversal of Pgp-mediated multidrug resistance in human NCI/ADR cells assessed as enhancement of cytotoxicity of vinblastine after 48 hrs by sulforhodamine B assay; format: cell-based
In short: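 NCI/ADR cells plated at ~15% confluency and allowed 24 h to attach. […] Survival by SRB binding, each value the mean of three wells, with ethanol solvent controls. Pgp Antagonism Score = % survival without vinblastine / % survival with vinblastine.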

[1] = target: Multidrug resistance-associated protein 1 (Homo sapiens, UniProt P33527); assay: Reversal of MRP1-mediated multidrug resistance in human MCF7/VP cells assessed as enhancement of cytotoxicity of vincristine after 48 hrs by sulforhodamine B assay; format: cell-based
Chain of Multidrug resistance-associated protein 1 (P33527 whole entry): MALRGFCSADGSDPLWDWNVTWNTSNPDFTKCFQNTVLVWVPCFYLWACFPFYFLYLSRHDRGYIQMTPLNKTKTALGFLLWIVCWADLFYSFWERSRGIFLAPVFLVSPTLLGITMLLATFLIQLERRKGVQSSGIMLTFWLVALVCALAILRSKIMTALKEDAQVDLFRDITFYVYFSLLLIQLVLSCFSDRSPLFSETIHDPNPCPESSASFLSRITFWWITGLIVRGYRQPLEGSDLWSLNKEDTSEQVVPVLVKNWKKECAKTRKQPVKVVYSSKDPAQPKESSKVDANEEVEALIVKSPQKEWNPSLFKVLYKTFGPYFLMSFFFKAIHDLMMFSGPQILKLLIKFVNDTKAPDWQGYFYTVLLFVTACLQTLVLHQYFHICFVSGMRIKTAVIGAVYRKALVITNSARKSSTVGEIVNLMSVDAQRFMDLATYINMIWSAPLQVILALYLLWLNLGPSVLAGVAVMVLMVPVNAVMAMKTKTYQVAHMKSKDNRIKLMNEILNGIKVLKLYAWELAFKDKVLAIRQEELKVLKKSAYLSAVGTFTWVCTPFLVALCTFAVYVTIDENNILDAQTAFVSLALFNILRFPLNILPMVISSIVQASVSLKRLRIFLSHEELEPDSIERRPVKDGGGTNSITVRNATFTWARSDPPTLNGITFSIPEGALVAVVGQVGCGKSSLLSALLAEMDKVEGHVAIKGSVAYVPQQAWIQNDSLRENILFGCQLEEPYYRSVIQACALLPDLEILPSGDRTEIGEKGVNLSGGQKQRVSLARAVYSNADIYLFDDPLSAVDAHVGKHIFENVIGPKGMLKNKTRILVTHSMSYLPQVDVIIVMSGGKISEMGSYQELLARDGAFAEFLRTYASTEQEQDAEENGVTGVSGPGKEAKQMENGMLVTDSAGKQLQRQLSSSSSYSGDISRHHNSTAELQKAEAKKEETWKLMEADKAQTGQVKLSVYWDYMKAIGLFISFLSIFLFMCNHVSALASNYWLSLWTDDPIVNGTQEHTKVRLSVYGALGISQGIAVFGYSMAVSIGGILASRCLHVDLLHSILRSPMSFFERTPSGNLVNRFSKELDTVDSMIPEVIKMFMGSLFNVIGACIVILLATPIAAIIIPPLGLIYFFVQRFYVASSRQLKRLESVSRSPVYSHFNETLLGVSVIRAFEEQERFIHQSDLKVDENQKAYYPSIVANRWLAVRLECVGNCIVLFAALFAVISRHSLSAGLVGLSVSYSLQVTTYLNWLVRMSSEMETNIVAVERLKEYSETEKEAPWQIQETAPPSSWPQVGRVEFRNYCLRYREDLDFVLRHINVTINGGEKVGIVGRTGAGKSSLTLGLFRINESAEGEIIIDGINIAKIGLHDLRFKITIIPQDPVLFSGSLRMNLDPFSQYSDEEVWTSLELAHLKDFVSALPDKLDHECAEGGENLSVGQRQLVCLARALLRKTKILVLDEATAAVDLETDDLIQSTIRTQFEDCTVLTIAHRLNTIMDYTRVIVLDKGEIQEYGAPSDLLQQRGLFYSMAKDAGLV
In short: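 MCF-7/VP cells plated at ~15% confluency and allowed 24 h to attach. […] Survival by SRB binding. MRP1 Antagonism Score = % survival without vincristine / % survival with vincristine.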

Bos taurus = species: Bos taurus; assay: Effect on bovine brain microtubule depolymerization assessed as decrease in absorbance at wavelength 340 nm after 15 mins
In short: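 Bovine brain tubulin purified by three assembly/disassembly cycles followed by ion exchange. Tubulin at 2.5 mg/mL […] in 1 M glutamate, pH 6.6, with 4% DMSO, preincubated with compound at 0 °C for 15 min. 0.5 mM GTP then added and samples warmed to 37 °C. A340 monitored about 60 min.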

HL-60(TB) = assay: Antitumor activity against human HL-60(TB) cells after 48 hrs by sulforhodamine B assay; format: functional; conditions: HL-60, 48 h
In short: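 NCI-60 screen: cells grown in RPMI 1640 with 5% FBS and 2 mM L-glutamine, seeded at 5,000–40,000 cells/well and incubated 24 h at 37 °C, 5% CO2 before dosing. Five concentrations (10-fold or ½-log dilutions from DMSO stock), 48 h. Suspension cells fixed with 80% TCA (final 16%), stained with 0.4% SRB, A515 read. GI50 calculated against time-zero and control growth.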

K562 = assay: Antitumor activity against human K562 cells after 48 hrs by sulforhodamine B assay; format: functional; conditions: K562, 48 h
In short: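 NCI-60 screen, suspension lines: grown in RPMI 1640 with 5% FBS and 2 mM L-glutamine. Seeded at 5,000–40,000 cells/well and preincubated 24 h at 37 °C, 5% CO2, with time-zero plates fixed. Five concentrations (10-fold or half-log) given for 48 h. Settled cells fixed with 80% TCA (16% final), then SRB-stained and read at 515 nm. GI50 is from the net growth relative to time zero and control.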

A549 = assay: Antitumor activity against human A549 cells after 48 hrs by sulforhodamine B assay; format: functional; conditions: A549, 48 h
In short: (§1)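 NCI-60 screen, adherent lines: grown in RPMI 1640 with 5% FBS and 2 mM L-glutamine. Seeded at 5,000–40,000 cells/well by doubling time and preincubated 24 h at 37 °C, 5% CO2, with time-zero plates TCA-fixed. Five concentrations (10-fold or half-log) given for 48 h. Fixed with cold TCA (10% final), then SRB-stained and read at A515. GI50 is 50% reduction of net protein increase versus control.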

NCI-H226 = assay: Antitumor activity against human NCI-H226 cells after 48 hrs by sulforhodamine B assay; format: functional; conditions: NCI-H226, 48 h; in short: as §1
NCI-H322M = assay: Antitumor activity against human NCI-H322M cells after 48 hrs by sulforhodamine B assay; format: functional; in short: as §1
HCT-116 = assay: Antitumor activity against human HCT116 cells after 48 hrs by sulforhodamine B assay; format: functional; conditions: HCT-116, 48 h; in short: as §1
HCT-15 = assay: Antitumor activity against human HCT15 cells after 48 hrs by sulforhodamine B assay; format: functional; conditions: HCT-15, 48 h; in short: as §1
SW-620 = assay: Antitumor activity against human SW620 cells after 48 hrs by sulforhodamine B assay; format: functional; conditions: SW-620, 48 h; in short: as §1
SF-268 = assay: Antitumor activity against human SF268 cells after 48 hrs by sulforhodamine B assay; format: functional; conditions: SF-268, 48 h; in short: as §1
SF-539 = assay: Antitumor activity against human SF539 cells after 48 hrs by sulforhodamine B assay; format: functional; conditions: SF-539, 48 h; in short: as §1
LOX IMVI = assay: Antitumor activity against human LOXIMVI cells after 48 hrs by sulforhodamine B assay; format: functional; in short: as §1
M14 = assay: Antitumor activity against human M14 cells after 48 hrs by sulforhodamine B assay; format: functional; conditions: M14, 48 h; in short: as §1
UACC-62 = assay: Antitumor activity against human UACC62 cells after 48 hrs by sulforhodamine B assay; format: functional; conditions: UACC-62, 48 h
In short: (§2)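 NCI-60 panel lines grown in RPMI 1640 with 5% FBS and 2 mM L-glutamine. Cells plated at 5,000–40,000/well by doubling time, given 24 h before drug, then exposed to five concentrations for 48 h at 37 °C. Time-zero plates fixed with TCA. Cells fixed with TCA, stained with 0.4% SRB, read at 515 nm. GI50 = 50% reduction in net protein increase versus control.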

OVCAR-8 = assay: Antitumor activity against human OVCAR8 cells after 48 hrs by sulforhodamine B assay; format: functional; conditions: OVCAR-8, 48 h; in short: as §1
786-0 = assay: Antitumor activity against human 786-0 cells after 48 hrs by sulforhodamine B assay; format: functional; conditions: 786-0, 48 h; in short: as §1
SN12C = assay: Antitumor activity against human SN12C cells after 48 hrs by sulforhodamine B assay; format: functional; in short: as §1
TK-10 = assay: Antitumor activity against human TK10 cells after 48 hrs by sulforhodamine B assay; format: functional; conditions: TK-10, 48 h; in short: as §2
NCI/ADR-RES = assay: Antitumor activity against human NCI/ADR-RES cells after 48 hrs by sulforhodamine B assay; format: functional; in short: as §1
MDA-MB-231 = assay: Antitumor activity against human MDA-MB-231 cells after 48 hrs by sulforhodamine B assay; format: functional; conditions: MDA-MB-231, 48 h; in short: as §1
MDA-MB-435 = assay: Antitumor activity against human MDA-MB-435 cells after 48 hrs by sulforhodamine B assay; format: functional; conditions: MDA-MB-435, 48 h; in short: as §1
BT-549 = assay: Antitumor activity against human BT549 cells after 48 hrs by sulforhodamine B assay; format: functional; conditions: BT-549, 48 h; in short: as §1
T47D = assay: Antitumor activity against human T47D cells after 48 hrs by sulforhodamine B assay; format: functional; in short: as §2
[2] = Cytotoxic activity against drug-resistant […]-deficient human NCI/ADR cells expressing Pgp after 48 hrs by sulforhodamine B assay; format: functional, cell-based; conditions: NCI/ADR-RES
In short: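 Cells plated at ~15% confluency and allowed 24 h to attach, then exposed to varying test concentrations for 48 h. Survival by SRB binding, reported as % decrease in binding versus ethanol solvent controls, mean of three wells. For NCI/ADR, exposure with 0 or 50 nM vinblastine; for MCF-7/VP, with 0 or 1 nM vincristine.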

MCF7 = assay: Resistance factor, ratio of IC50 for Pgp-deficient human MCF7/VP cells expressing MRP1 in absence of vincristine to IC50 for drug sensitive human MCF7 cells in presence of 1 nM vincristine

Structure (SMILES): COc1cc(CCc2cn(Cc3ccccc3)c3nc(N)nc(C)c23)c(OC)c(OC)c1OC
- Activity (NCI/ADR): Active
- Activity [1]: Not Active
- Activity (Bos taurus): Active
- GI50 (HL-60(TB)): 2.06 µM
- GI50 (K562): 2.48 µM
- GI50 (A549): 5.33 µM
- GI50 (NCI-H226): 4.27 µM
- GI50 (NCI-H322M): 6.92 µM
- GI50 (HCT-116): 3.68 µM
- GI50 (HCT-15): 3.2 µM
- GI50 (SW-620): 3.19 µM
- GI50 (SF-268): 4.4 µM
- GI50 (SF-539): 1.86 µM
- GI50 (LOX IMVI): 5.29 µM
- GI50 (M14): 3.33 µM
- GI50 (UACC-62): 2.13 µM
- GI50 (OVCAR-8): 4.71 µM
- GI50 (786-0): 4.5 µM
- GI50 (SN12C): 6.86 µM
- GI50 (TK-10): 7.62 µM
- GI50 (NCI/ADR-RES): 2.02 µM
- GI50 (MDA-MB-231): 3.69 µM
- GI50 (MDA-MB-435): 0.34 µM
- GI50 (BT-549): 9.75 µM
- GI50 (T47D): 1.69 µM
- IC50 [2]: 7 µM
- Ratio IC50 (MCF7): 0.37
